Columns and labels:
Coagulation factor X [1] = target: T1, Coagulation factor X (Homo sapiens, UniProt P00742); assay: Inhibitory concentration against human Coagulation factor Xa(fXa)
How it was run: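 4-Nitroaniline release was read by absorbance at 405 nm. Inhibitors were prepared as 40 mM DMSO stocks and tested at 500, 50 and 5 µM. Km and Ki were obtained by nonlinear regression, with known factor Xa inhibitors as reference.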

Serine protease 1 = target: T2, Serine protease 1 (Bos taurus, UniProt P00760); assay: Inhibitory concentration against bovine trypsin
T2 sequence (P00760 whole entry): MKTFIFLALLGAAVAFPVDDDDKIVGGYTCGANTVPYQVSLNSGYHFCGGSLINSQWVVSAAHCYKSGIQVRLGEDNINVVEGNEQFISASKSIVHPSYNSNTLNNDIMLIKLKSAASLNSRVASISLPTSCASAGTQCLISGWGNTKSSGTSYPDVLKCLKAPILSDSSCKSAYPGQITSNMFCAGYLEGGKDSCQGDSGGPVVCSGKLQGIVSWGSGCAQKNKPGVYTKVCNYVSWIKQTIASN

Prothrombin = Prothrombin (Homo sapiens, UniProt P00734); assay: Inhibitory concentration against thrombin.
Coagulation factor X [2] = target: T1, Coagulation factor X; assay: Inhibitory concentration against human Coagulation factor Xa (fXa)

T1 sequence (P00742 41-179 limits assumed): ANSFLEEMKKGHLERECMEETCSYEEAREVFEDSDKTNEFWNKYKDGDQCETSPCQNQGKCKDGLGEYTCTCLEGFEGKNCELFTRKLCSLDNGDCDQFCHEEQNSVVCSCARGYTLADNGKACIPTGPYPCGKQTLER
T1 sequence (P00742 235-488 limits assumed): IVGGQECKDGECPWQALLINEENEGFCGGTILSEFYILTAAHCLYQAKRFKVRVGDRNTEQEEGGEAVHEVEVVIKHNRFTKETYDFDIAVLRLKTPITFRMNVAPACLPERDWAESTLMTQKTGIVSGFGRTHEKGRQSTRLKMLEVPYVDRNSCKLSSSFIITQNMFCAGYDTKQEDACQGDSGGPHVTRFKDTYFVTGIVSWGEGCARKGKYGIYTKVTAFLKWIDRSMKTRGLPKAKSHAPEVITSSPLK

Row | Compound | Ki (Coagulation factor X [1]) [nM] | Ki (Serine protease 1) [nM] | Ki (Prothrombin) [nM] | Ki (Coagulation factor X [2]) [nM]
1 | N=C(N)c1cccc(C(=O)N[C@@H](C(=O)N2CCN(c3ccc(Cl)cc3)CC2)c2ccccc2)c1 | 16 | 1700 | 1600 | –
2 | N=C(N)c1cccc(C(=O)N[C@@H](C(=O)OCCC2CCN(C(=N)N)CC2)c2ccccc2)c1 | – | 1600 | – | 26
3 | CCOC(=O)[C@@H](Cc1ccc2ccccc2c1)NC(=O)c1cccc(C(=N)N)c1 | – | 12500 | – | 2000
4 | N=C(N)c1cccc(C(=O)NCC(=O)NCC2CCC(CN)CC2)c1 (configuration not stated) | – | 14000 | – | –
5 | N=C(N)c1cccc(C(=O)N[C@@H](C(=O)N2CCC(C(=O)c3ccccc3)CC2)c2ccccc2)c1 | – | 980 | – | –
6 | N=C(N)c1cccc(C(=O)N[C@@H](C(=O)NCC2CCC(CN)CC2)c2ccccc2)c1 (some centres not stated) | – | 7400 | – | –
7 | N=C(N)c1ccccc1 [BENZAMIDINE] | – | – | – | 200
8 | CC(=N)N1CCC(Oc2ccc(N(Cc3ccc4ccc(C(=N)N)cc4c3)S(=O)(=O)CC(=O)O)cc2)CC1 [YM-60828] | – | 159 | – | –

Source: ChEMBL document CHEMBL1135884 (J Med Chem, 2002)
